Laboratory results reported in ChEMBL document CHEMBL4033790, “Design and Synthesis of Novel Deuterated Ligands Functionally Selective for the γ-Aminobutyric Acid Type A Receptor (GABAAR) α6 Subtype with Improved Metabolic Stability and Enhanced Bioavailability” (J Med Chem, 2018).
The source made the active and inactive calls. The rule behind the calls is not given here.

Experiments:
[1] = Terminal elimination half-life in Wistar rat brain at 2 mg/kg, iv administered as single dose by HPLC-MS/MS analysis; assay type: ADME, organism-based; details: read-out: beta t1/2 (converted)
Outline: (§1)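 Male Wistar rats (250-350 g) received a single 2 mg/kg dose, nanoemulsion formulation, by oral gavage or IV. Three rats per time point (5, 30, 120, 480, 1440 min); plasma and brain collected. Compound extracted by solid-phase extraction and quantified by HPLC-MS/MS. Absolute oral bioavailability was calculated from plasma AUC after the two routes.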

[2] = target: GABA-A receptor; alpha-3/beta-3/gamma-2 (Homo sapiens) (UniProt P18507+P28472+P34903); assay: Positive allosteric modulation of GABA-A receptor alpha3beta3gamma2 (unknown origin) expressed in Xenopus laevis oocytes assessed as potentiation of EC3 GABA induced currents up to 1 uM at -60 mV holding potential by electrophysiological method relative to GABA; assay type: cell-based
Outline: (§2)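 Stage 5–6 defolliculated Xenopus oocytes were injected with 2.5 ng total mRNA per oocyte: α1, α2, α3 or α5 with β3 and γ2 at 1:1:5, and α4 or α6 with β3 and γ2 at 3:1:5. Oocytes were kept ≥36 h at 18 °C in NDE medium before recording. Compounds were co-applied with GABA titrated to EC3-5 for each oocyte. Curves were fitted with the Hill equation; mean ± SEM from ≥3 oocytes across two batches.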

[3] = test system: Mus musculus; assay: Hyperlocomotor activity in C57BL/6 mouse assessed as total distance travelled at 3 to 10 mg/kg, ip after 60 mins; assay type: ADME, organism-based; details: in vivo, 1 h
[4] = target: 5-hydroxytryptamine receptor 7 (Homo sapiens) (UniProt P34969); assay: Displacement of [3H]-LSD from human recombinant 5HT7 receptor expressed in HEK293 cells at 10 uM after 60 to 90 mins by scintillation counting; assay type: cell-based
Sequence of 5-hydroxytryptamine receptor 7 (Homo sapiens) (P34969 whole entry): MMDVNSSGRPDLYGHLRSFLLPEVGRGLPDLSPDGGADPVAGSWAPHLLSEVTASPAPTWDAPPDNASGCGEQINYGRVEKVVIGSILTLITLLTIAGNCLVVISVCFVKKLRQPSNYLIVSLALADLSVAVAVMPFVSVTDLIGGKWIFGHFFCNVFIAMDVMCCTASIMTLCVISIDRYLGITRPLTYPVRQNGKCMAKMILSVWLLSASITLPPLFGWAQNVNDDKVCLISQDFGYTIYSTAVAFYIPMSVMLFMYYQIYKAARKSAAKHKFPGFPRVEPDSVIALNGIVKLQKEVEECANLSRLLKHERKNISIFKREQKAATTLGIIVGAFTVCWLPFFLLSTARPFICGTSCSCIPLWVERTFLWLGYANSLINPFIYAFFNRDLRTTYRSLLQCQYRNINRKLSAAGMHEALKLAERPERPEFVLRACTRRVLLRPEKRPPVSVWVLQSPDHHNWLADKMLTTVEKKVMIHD

[5] = test system: Brain; assay: AUC (0 to 24 hrs) in Wistar rat brain at 2 mg/kg, iv administered as single dose by HPLC-MS/MS analysis; assay type: ADME, organism-based; parameters: time < 24 hr, dose 2 mg/kg, route intravenous; details: in vivo
[6] = test system: Liver; assay: Half life in mouse liver microsomes at 10 uM by LC-MS/MS analysis; assay type: ADME, microsome
Outline: (§3)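 Compound at 10 μM final was preincubated 5 min at 37 °C with NADPH regenerating system in phosphate buffer, pH 7.4. Human or mouse liver microsomes (0.5 mg/mL protein) were added to start the reaction. Samples were taken at 0 (no microsomes) and 10–60 min and measured by LC-MS/MS against an internal standard. Half-life = 0.693/k, with k the slope of ln peak-area ratio versus time. Three experiments, each in duplicate.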

[7] = test system: Liver; assay: Half life in human liver microsomes at 10 uM by LC-MS/MS analysis; assay type: ADME, microsome; outline: as §3
[8] = target: Mu-type opioid receptor (Homo sapiens) (UniProt P35372); assay: Displacement of [3H]-DAMGO from human recombinant MOR expressed in HEK293 cells at 10 uM after 60 to 90 mins by scintillation counting; assay type: cell-based
Sequence of Mu-type opioid receptor (Homo sapiens) (P35372 whole entry): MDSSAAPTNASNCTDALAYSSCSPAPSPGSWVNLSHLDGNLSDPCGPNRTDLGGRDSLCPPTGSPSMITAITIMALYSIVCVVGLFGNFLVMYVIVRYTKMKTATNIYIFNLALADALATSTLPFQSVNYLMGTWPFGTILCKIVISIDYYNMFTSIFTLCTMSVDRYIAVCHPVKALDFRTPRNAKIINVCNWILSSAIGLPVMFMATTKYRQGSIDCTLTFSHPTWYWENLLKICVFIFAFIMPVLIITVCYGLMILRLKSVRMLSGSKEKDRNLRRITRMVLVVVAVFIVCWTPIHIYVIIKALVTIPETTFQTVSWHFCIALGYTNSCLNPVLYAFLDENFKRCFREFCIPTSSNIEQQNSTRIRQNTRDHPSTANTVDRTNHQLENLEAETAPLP

[9] = target: D(1B) dopamine receptor (Homo sapiens) (UniProt P21918); assay: Displacement of [3H]-[…] from human recombinant dopamine D5 receptor expressed in HEK293 cells at 10 uM after 60 to 90 mins by scintillation counting; assay type: cell-based
Sequence of D(1B) dopamine receptor (Homo sapiens) (P21918 whole entry): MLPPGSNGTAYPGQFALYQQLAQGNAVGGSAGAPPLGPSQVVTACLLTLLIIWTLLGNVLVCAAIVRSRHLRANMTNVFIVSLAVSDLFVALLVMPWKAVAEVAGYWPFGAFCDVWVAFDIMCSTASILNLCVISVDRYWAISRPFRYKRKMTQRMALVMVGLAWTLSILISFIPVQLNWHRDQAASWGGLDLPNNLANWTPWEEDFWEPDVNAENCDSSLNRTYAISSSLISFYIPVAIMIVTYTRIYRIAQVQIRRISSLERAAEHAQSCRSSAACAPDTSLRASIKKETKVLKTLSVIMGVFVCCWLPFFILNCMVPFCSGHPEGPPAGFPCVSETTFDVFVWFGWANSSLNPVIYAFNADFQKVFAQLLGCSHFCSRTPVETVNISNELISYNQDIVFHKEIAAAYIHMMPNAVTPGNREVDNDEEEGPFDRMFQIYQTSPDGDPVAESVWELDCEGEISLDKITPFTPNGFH
Outline: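 Primary single-concentration radioligand displacement screen run by the NIMH Psychoactive Drug Screening Program across a 46-target panel that includes hERG. The read-out is percent inhibition of specific radioligand binding. Any compound displacing more than 50% of radioligand went on to secondary binding assays to determine Ki.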

[10] = test system: Mus musculus; assay: Neurotoxicity in Swiss Webster mouse assessed as induction of motor impairment at 40 mg/kg administered via oral gavage measured after 10 to 60 mins by rotarod method; assay type: toxicity, organism-based; details: in vivo
Outline: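 Female mice were given a single oral gavage dose of 40 mg/kg, either in 50% PBS/40% propylene glycol/10% DMSO or, for poorly soluble compounds, in 2% polyethylene glycol plus 2.5% hydroxymethyl cellulose. Rotarod performance was tested 10, 30 and 60 min after dosing, with diazepam 5 mg/kg as positive control.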

[11] = test system: Brain; assay: Oral bioavailability in Wistar rat brain at 2 mg/kg administered as single dose via gavage by HPLC-MS/MS analysis; assay type: ADME, organism-based; details: in vivo; outline: as §1
[12] = target: GABA-A receptor; alpha-5/beta-3/gamma-2 (Homo sapiens) (UniProt P18507+P28472+P31644); assay: Positive allosteric modulation of GABA-A receptor alpha5beta3gamma2 (unknown origin) expressed in Xenopus laevis oocytes assessed as potentiation of EC3 GABA induced currents up to 1 uM at -60 mV holding potential by electrophysiological method relative to GABA; assay type: cell-based; outline: as §2
[13] = target: GABA A receptor alpha-4/beta-3/gamma-2 (Homo sapiens) (UniProt P18507+P28472+P48169); assay: Positive allosteric modulation of GABA-A receptor alpha4beta3gamma2 (unknown origin) expressed in Xenopus laevis oocytes assessed as potentiation of EC3 GABA induced currents up to 1 uM at -60 mV holding potential by electrophysiological method relative to GABA; assay type: cell-based; outline: as §2
[14] = test system: Rattus norvegicus; assay: Toxicity in Wistar rat assessed as open arm entries at 10 mg/kg, ip administered for 45 mins measured for 5 min by elevated plus maze apparatus method (reference value: 23.07 +/- 5.47%); assay type: organism-based; details: in vivo
[15] = test system: Rattus norvegicus; assay: Hyperlocomotor activity in Wistar rat assessed as total distance travelled at 10 mg/kg, ip after 60 mins; assay type: ADME, organism-based; details: in vivo, 1 h
[16] = test system: Mus musculus; assay: Hyperlocomotor activity in C57BL/6 mouse assessed as total distance travelled at 3 to 10 mg/kg, ip after 60 mins in presence of diazepam; assay type: ADME, organism-based; details: in vivo, 1 h
[17] = Drug metabolism in mouse liver microsomes assessed as CYP450 mediated-O-demethylated 7-hydroxy-2-(4-hydroxyphenyl)-2H-pyrazolo[4,3-c]quinolin-3(5H)-one metabolite formation after 60 mins by LC-MS analysis; assay type: ADME; details: 1 h
Outline: (§4)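 The 60-min samples from the human or mouse liver microsome incubations (10 µM compound, 0.5 mg/mL protein, NADPH regenerating system, 37 °C, pH 7.4) were run on LC-MS in SIM mode with dual ESI/APCI ionization. The method was calibrated to each component's retention time and mass, and the peak intensities of the parent and O-demethylated metabolites were measured.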

[18] = test system: Rattus norvegicus; assay: Toxicity in Wistar rat assessed as closed arm entries at 10 mg/kg, ip administered for 45 mins measured for 5 min by elevated plus maze apparatus method (reference value: 3.63 +/- 0.42); assay type: organism-based; details: in vivo
[19] = test system: HepG2; assay: Cytotoxicity against human HepG2 cells assessed as reduction in cell viability up to 400 uM after 48 hrs by CellTiter-Glo assay; assay type: cell-based; details: hepg2, 48 h
Outline: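 HEK293T and HepG2 cells grown in high-glucose DMEM with non-essential amino acids, 10 mM HEPES, penicillin/streptomycin and 10% heat-inactivated FBS. Cells were harvested with trypsin and plated; compound was pin-transferred 3 h later. Incubation was 48 h, then CellTiter-Glo luminescence was read. Controls were DMSO (negative) and a cytotoxic aminoketone (positive). Quadruplicates, three independent runs, normalized to controls, nonlinear regression.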

[20] = Drug metabolism in human liver microsomes assessed as CYP450 mediated-O-demethylated 2-(4-hydroxyphenyl)-7-methoxy-2H-pyrazolo[4,3-c]quinolin-3(5H)-one metabolite formation after 60 mins by LC-MS analysis; assay type: ADME; details: 1 h; outline: as §4
[21] = test system: Rattus norvegicus; assay: Toxicity in Wistar rat assessed as average swim speed at 10 mg/kg, ip administered for 45 mins by cued water-maze apparatus method (reference value: 0.21 +/- 0.01 meter/s); assay type: organism-based; details: in vivo, 0.75 h

In the case of `COc1ccc(-n2nc3c4ccc(OC)cc4[nH]cc-3c2=O)cc1`, the half-life [1] is reported as 10.9 h, the Activity [2] is reported as under 0% and the Activity [3] is reported as “Toxic”. The inhibition [4] was “Active”, the AUC [5] was 857.8 ng·h/g and the t1/2 [6] was 3.2 h. The t1/2 [7] was 3.6 h, the inhibition [8] was “Active” and the inhibition [9] was “Active”. The Activity [10] was “Non-Toxic”, the F [11] was 82.6% and the Activity [12] was under 0%. The Activity [13] was under 0%.

In the case of `[2H]C([2H])([2H])Oc1ccc(-n2nc3c4ccc(OC)cc4[nH]cc-3c2=O)cc1`, the half-life [1] is reported as 4.34 h, the Activity [14] is reported as 22.36% and the Activity [3] is reported as “Toxic”. The AUC [5] was 573.46 ng·h/g, the Activity [15] was “Toxic” and the Activity [16] was “Toxic”. The Drug metabolism [17] was “Metabolite_Detected”, the Activity [18] was 2.63 and the Activity [10] was “Non-Toxic”. For the same compound, the Activity [19] was “Non-Toxic”, the Drug metabolism [20] was “Metabolite_Detected” and the Activity [21] was 0.2 meter/s. The F [11] was 89.5%.
